Assay results published in ChEMBL document CHEMBL4251558, “Synthesis and preliminary antiproliferative activity of new pteridin-7(8H)-one derivatives” (Eur J Med Chem, 2018).
Blank lines part the entries; values can stand above or below the molecule they belong to. Activity calls are given as the source filed them. The calls are words filed in the database; no cut-off is given here.

Tests used:
[1] = tested on: MGC-803; experiment: Antiproliferative activity against human MGC803 cells assessed as decrease in cell viability after 48 hrs by MTT assay; type: functional, cell-based; settings: MGC-803, 48 h
In short: (§1)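 Cells in exponential growth seeded at 3000 per well and allowed 24 h. Medium then replaced with fresh medium holding a range of compound concentrations, followed by 48 h incubation. Viability read by MTT at 570 nm. IC50 is the concentration giving 50% inhibition of proliferation, reported as mean ± SD of three independent experiments.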

[2] = tested on: MKN-45; experiment: Antiproliferative activity against human MKN45 cells assessed as decrease in cell viability after 48 hrs by MTT assay; type: functional, cell-based; settings: MKN-45, 48 h; in short: as §1
[3] = tested on: ECa-109 cell line; experiment: Antiproliferative activity against human EC109 cells assessed as decrease in cell viability after 48 hrs by MTT assay; type: functional, cell-based; settings: ECa-109, 48 h; in short: as §1
[4] = tested on: NCI-H1650; experiment: Antiproliferative activity against human NCI-H1650 cells assessed as decrease in cell viability after 48 hrs by MTT assay; type: functional, cell-based; settings: NCI-H1650, 48 h; in short: as §1
[5] = tested on: MKN-45; experiment: Cell cycle arrest in human MKN45 cells assessed as accumulation at G2/M phase after 24 hrs by propidium iodide staining-based flow cytometric method; type: functional
In short: (§2)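 MKN-45 cells exposed to compound at 0, 2, 4 or 8 µM for 24 h. Cells then fixed and stained with PI, and DNA content analysed by flow cytometry to give phase distribution. Run three times; a representative experiment is shown.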

[6] = tested on: MKN-45; experiment: Induction of apoptosis in human MKN45 cells assessed as cleavage of caspases-3 after 24 hrs by Western blot method; type: functional, cell-based
In short: (§3)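 MKN-45 cells treated with a range of concentrations for 24 h. Cells lysed in RIPA buffer with protease inhibitors, and protein measured by BCA assay. Lysates run on SDS-PAGE and transferred to nitrocellulose. Membranes blocked in 5% skim milk for 2 h at RT, incubated with primary antibodies overnight at 4 °C, then secondary antibody (1:5000) for 2 h at RT. Detection by ECL on film.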

[7] = tested on: MKN-45; experiment: Induction of apoptosis in human MKN45 cells assessed as chromatin shrinkage at 4 to 8 uM after 24 hrs by Hoechst 33258 staining-based fluorescence microscopic method; type: functional, cell-based
[8] = tested on: MKN-45; experiment: Cell cycle arrest in human MKN45 cells assessed as accumulation at G1 phase at 8 uM after 24 hrs by propidium iodide staining-based flow cytometric method (reference value: 58.2%); type: functional; in short: as §2
[9] = tested on: MKN-45; experiment: Induction of apoptosis in human MKN45 cells assessed as necrotic cells at 2 uM after 24 hrs by Annexin V-FITC/propidium iodide staining-based flow-cytometric method (reference value: 3.86%); type: functional
[10] = tested on: MKN-45; experiment: Cell cycle arrest in human MKN45 cells assessed as accumulation at G1 phase at 4 uM after 24 hrs by propidium iodide staining-based flow cytometric method (reference value: 58.2%); type: functional; in short: as §2
[11] = tested on: MKN-45; experiment: Cell cycle arrest in human MKN45 cells assessed as accumulation at S phase at 2 uM after 24 hrs by propidium iodide staining-based flow cytometric method (reference value: 24.9%); type: functional; in short: as §2
[12] = tested on: MKN-45; experiment: Induction of apoptosis in human MKN45 cells assessed as late apoptotic cells at 4 uM after 24 hrs by Annexin V-FITC/propidium iodide staining-based flow-cytometric method (reference value: 3.99%); type: functional
[13] = tested on: MKN-45; experiment: Induction of apoptosis in human MKN45 cells assessed as late apoptotic cells at 2 uM after 24 hrs by Annexin V-FITC/propidium iodide staining-based flow-cytometric method (reference value: 3.99%); type: functional
[14] = tested on: MKN-45; experiment: Induction of apoptosis in human MKN45 cells assessed as upregulation of Bax expression after 24 hrs by Western blot method; type: functional, cell-based; in short: as §3
[15] = tested on: MKN-45; experiment: Cell cycle arrest in human MKN45 cells assessed as accumulation at G2/M phase at 8 uM after 24 hrs by propidium iodide staining-based flow cytometric method (reference value: 1.62%); type: functional; in short: as §2
[16] = tested on: MKN-45; experiment: Induction of apoptosis in human MKN45 cells assessed as viable cells at 8 uM after 24 hrs by Annexin V-FITC/propidium iodide staining-based flow-cytometric method (reference value: 90.8%); type: functional; settings: MKN-45, 24 h, read-out: Activity
[17] = tested on: MKN-45; experiment: Induction of apoptosis in human MKN45 cells assessed as early apoptotic cells at 2 uM after 24 hrs by Annexin V-FITC/propidium iodide staining-based flow-cytometric method (reference value: 1.31%); type: functional
[18] = tested on: MKN-45; experiment: Induction of apoptosis in human MKN45 cells assessed as viable cells at 4 uM after 24 hrs by Annexin V-FITC/propidium iodide staining-based flow-cytometric method (reference value: 90.8%); type: functional; settings: MKN-45, 24 h, read-out: Activity
[19] = tested on: MKN-45; experiment: Induction of apoptosis in human MKN45 cells assessed as late apoptotic cells at 8 uM after 24 hrs by Annexin V-FITC/propidium iodide staining-based flow-cytometric method (reference value: 3.99%); type: functional
[20] = tested on: MKN-45; experiment: Induction of apoptosis in human MKN45 cells assessed as necrotic cells at 8 uM after 24 hrs by Annexin V-FITC/propidium iodide staining-based flow-cytometric method (reference value: 3.86%); type: functional
[21] = tested on: MKN-45; experiment: Induction of apoptosis in human MKN45 cells assessed as cell rounding at 4 to 8 uM after 24 hrs by Hoechst 33258 staining-based fluorescence microscopic method; type: functional
[22] = tested on: MKN-45; experiment: Cell cycle arrest in human MKN45 cells assessed as accumulation at G1 phase at 2 uM after 24 hrs by propidium iodide staining-based flow cytometric method (reference value: 58.2%); type: functional; in short: as §2
[23] = tested on: MKN-45; experiment: Cell cycle arrest in human MKN45 cells assessed as accumulation at G2/M phase at 4 uM after 24 hrs by propidium iodide staining-based flow cytometric method (reference value: 1.62%); type: functional; in short: as §2
[24] = tested on: MKN-45; experiment: Induction of apoptosis in human MKN45 cells after 24 hrs by Annexin V-FITC/propidium iodide staining-based flow-cytometric method; type: functional, cell-based
[25] = tested on: MKN-45; experiment: Induction of apoptosis in human MKN45 cells assessed as viable cells at 2 uM after 24 hrs by Annexin V-FITC/propidium iodide staining-based flow-cytometric method (reference value: 90.8%); type: functional; settings: MKN-45, 24 h, read-out: Activity
[26] = tested on: MKN-45; experiment: Induction of apoptosis in human MKN45 cells assessed as formation of apoptotic bodies at 4 to 8 uM after 24 hrs by Hoechst 33258 staining-based fluorescence microscopic method; type: functional, cell-based
[27] = tested on: MKN-45; experiment: Cell cycle arrest in human MKN45 cells assessed as accumulation at G2/M phase at 2 uM after 24 hrs by propidium iodide staining-based flow cytometric method (reference value: 1.62%); type: functional; in short: as §2
[28] = tested on: MKN-45; experiment: Induction of apoptosis in human MKN45 cells assessed as downregulation of Bcl-2 expression at 4 to 16 uM after 24 hrs by Western blot method; type: functional, cell-based; in short: as §3
[29] = tested on: MKN-45; experiment: Cell cycle arrest in human MKN45 cells assessed as accumulation at S phase at 4 uM after 24 hrs by propidium iodide staining-based flow cytometric method (reference value: 24.9%); type: functional; in short: as §2
[30] = tested on: MKN-45; experiment: Induction of apoptosis in human MKN45 cells assessed as early apoptotic cells at 8 uM after 24 hrs by Annexin V-FITC/propidium iodide staining-based flow-cytometric method (reference value: 1.31%); type: functional
[31] = tested on: MKN-45; experiment: Induction of apoptosis in human MKN45 cells assessed as early apoptotic cells at 4 uM after 24 hrs by Annexin V-FITC/propidium iodide staining-based flow-cytometric method (reference value: 1.31%); type: functional
[32] = tested on: MKN-45; experiment: Induction of apoptosis in human MKN45 cells assessed as cleavage of caspases-9 after 24 hrs by Western blot method; type: functional, cell-based; in short: as §3
[33] = tested on: MKN-45; experiment: Induction of apoptosis in human MKN45 cells assessed as necrotic cells at 4 uM after 24 hrs by Annexin V-FITC/propidium iodide staining-based flow-cytometric method (reference value: 3.86%); type: functional
[34] = tested on: MKN-45; experiment: Cell cycle arrest in human MKN45 cells assessed as accumulation at S phase at 8 uM after 24 hrs by propidium iodide staining-based flow cytometric method (reference value: 24.9%); type: functional; in short: as §2

Structure (SMILES): CCCSc1nc(N2CCOCC2)c2ncc(=O)n(Cc3ccccc3)c2n1
IC50 [1]: 49.6 µM
IC50 [2]: > 64 µM
IC50 [3]: > 64 µM
IC50 [4]: > 64 µM

Structure (SMILES): CCCSc1nc(N2CCN(C)CC2)c2ncc(=O)n(Cc3ccco3)c2n1
IC50 [1]: > 64 µM
IC50 [2]: 11.6 µM
IC50 [3]: 24 µM
IC50 [4]: 54.9 µM

Structure (SMILES): CCCSc1nc(N2CCSCC2)c2ncc(=O)n(Cc3ccccc3)c2n1
IC50 [1]: 34.7 µM
IC50 [2]: > 64 µM
IC50 [3]: > 64 µM
IC50 [4]: 54.8 µM

Structure (SMILES): CCCSc1nc(NCc2ccccc2)c2ncc(=O)n(Cc3ccccc3)c2n1
IC50 [1]: 46.6 µM
IC50 [2]: > 64 µM
IC50 [3]: > 64 µM
IC50 [4]: > 64 µM

Structure (SMILES): CCCSc1nc(NC2CC2)c2ncc(=O)n(Cc3ccccc3)c2n1
IC50 [1]: 43.7 µM
IC50 [2]: 23.3 µM
IC50 [3]: 29.7 µM
IC50 [4]: > 64 µM

Structure (SMILES): Cc1nc(N2CCN(C)CC2)c2ncc(=O)n(Cc3ccccc3)c2n1
IC50 [1]: > 64 µM
IC50 [2]: > 64 µM
IC50 [3]: 39 µM
IC50 [4]: > 64 µM

Structure (SMILES): CCCSc1nc(N2CCN(C)CC2)c2ncc(=O)n(CC3CCCCC3)c2n1
IC50 [1]: 53.7 µM
IC50 [2]: 17.9 µM
IC50 [3]: > 64 µM
IC50 [4]: 51.8 µM

Structure (SMILES): CCCNc1nc(SCCC)nc2c1ncc(=O)n2Cc1ccccc1
IC50 [1]: > 64 µM
IC50 [2]: 39.2 µM
IC50 [3]: > 64 µM
IC50 [4]: > 64 µM

Structure (SMILES): CCCSc1nc(Nc2ccccc2)c2ncc(=O)n(Cc3ccccc3)c2n1
IC50 [1]: 36.6 µM
IC50 [2]: 38.6 µM
IC50 [3]: 19 µM
IC50 [4]: > 64 µM

Structure (SMILES): CN1CCN(c2ncnc3c2ncc(=O)n3Cc2ccccc2)CC1
IC50 [1]: > 64 µM
IC50 [2]: > 64 µM
IC50 [3]: 41.7 µM
IC50 [4]: > 64 µM

The next molecules have a lower IC50 [1] than those just listed; values first:

IC50 [1]: 30.4 µM
IC50 [2]: 21 µM
IC50 [4]: > 64 µM
Structure (SMILES): CCCSc1nc(NCC2CCCCC2)c2ncc(=O)n(Cc3ccccc3)c2n1
IC50 [3]: 36 µM

IC50 [1]: 19.4 µM
IC50 [2]: 14.7 µM
IC50 [4]: 51.8 µM
Structure (SMILES): CCCSc1nc(Nc2ccccc2OC)c2ncc(=O)n(Cc3ccccc3)c2n1
IC50 [3]: > 64 µM

IC50 [1]: 18.7 µM
IC50 [2]: 15.4 µM
IC50 [4]: > 64 µM
Structure (SMILES): CCCSc1nc(N2CCN(Cc3ccccc3)CC2)c2ncc(=O)n(Cc3ccccc3)c2n1
IC50 [3]: > 64 µM

IC50 [1]: 17.2 µM
IC50 [2]: 16.8 µM
IC50 [4]: 45.4 µM
Structure (SMILES): CCCSc1nc(N2CCN(C)CC2)c2ncc(=O)n(CC(C)C)c2n1
IC50 [3]: 37.5 µM

IC50 [1]: 16.4 µM
IC50 [2]: 11.3 µM
IC50 [4]: > 64 µM
Structure (SMILES): CCCSc1nc(N2CCN(C)CC2)c2ncc(=O)n(Cc3cccs3)c2n1
IC50 [3]: 19.7 µM

IC50 [1]: 15 µM
IC50 [2]: 14.2 µM
IC50 [4]: 36.9 µM
Structure (SMILES): CCCSc1nc(Nc2cc(OC)c(OC)c(OC)c2)c2ncc(=O)n(Cc3ccccc3)c2n1
IC50 [3]: 38.7 µM

IC50 [1]: 13.8 µM
IC50 [2]: 9.97 µM
IC50 [4]: > 64 µM
Structure (SMILES): CCCSc1nc(N2CCN(C)CC2)c2ncc(=O)n(CCCc3ccccc3)c2n1
IC50 [3]: 18.3 µM

IC50 [1]: 7.01 µM
IC50 [2]: 4.32 µM
IC50 [4]: 9.92 µM
Structure (SMILES): CCCSc1nc(N2CCN(C)CC2)c2ncc(=O)n(Cc3ccccc3)c2n1
Activity [5]: Dose-dependent effect
Activity [6]: Dose-dependent effect
Activity [7]: Active
Activity [8]: 6.91%
Activity [9]: 1.62%
Activity [10]: 16.2%
Activity [11]: 20.2%
Activity [12]: 16%
Activity [13]: 11.3%
Activity [14]: Dose-dependent effect
Activity [15]: 40.8%
viability at 8 µM [16]: 66.8%
Activity [17]: 15.7%
viability at 4 µM [18]: 73%
Activity [19]: 23.1%
Activity [20]: 2.34%
Activity [21]: Active
Activity [22]: 42.2%
Activity [23]: 29.2%
Activity [24]: Dose-dependent effect
IC50 [3]: 9.85 µM
viability at 2 µM [25]: 71.4%
Activity [26]: Active
Activity [27]: 16.6%
Activity [28]: Active
Activity [29]: 24%
Activity [30]: 7.77%
Activity [31]: 9.91%
Activity [32]: Dose-dependent effect
Activity [33]: 1.02%
Activity [34]: 25.7%
